Results: ChEMBL document CHEMBL1926651, “Design, synthesis, antiviral and cytostatic evaluation of novel isoxazolidine nucleotide analogues with a 1,2,3-triazole linker” (Eur J Med Chem, 2012)
Calls of active or inactive are those of the source. The rule behind the calls is not given here.

Tests used:
[1] = test system: Vesicular stomatitis virus; test: Antiviral activity against Vesicular stomatitis virus infected in human Hela cells assessed as inhibition of viral plaque formation at 250 uM; type: functional, organism-based
[2] = Cytotoxicity against CRFK cells assessed as change in cell morphology up to 100 uM; type: cell-based, Felis catus; conditions: cat
Procedure, shortened: (§1)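 Uninfected host-cell cultures were examined under the microscope. MCC was taken as the lowest compound concentration producing a detectable alteration of normal cell morphology, assessed at concentrations up to 100 μM.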

[3] = test system: Human betaherpesvirus 5; test: Antiviral activity against Human cytomegalovirus Davis infected in human HEL cells assessed as inhibition of viral plaque formation at 250 uM; type: functional, organism-based
[4] = test system: MDCK; test: Cytotoxicity against MDCK cells assessed as change in cell morphology up to 100 uM; type: cell-based, Canis lupus familiaris; conditions: dog; procedure, shortened: as §1
[5] = test system: Human respirovirus 3; test: Antiviral activity against Parainfluenza-3 virus infected in african green monkey Vero cells assessed as inhibition of viral plaque formation at 250 uM; type: functional, organism-based
Procedure, shortened: (§2)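 Confluent host cell monolayers were inoculated with 100 CCID50 of virus in the presence of test compound at serial dilutions (250, 50, 10, … μM). Viral cytopathicity was scored once it reached completion in untreated virus-infected controls.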

[6] = test system: Human immunodeficiency virus 1; test: Antiviral activity against Human immunodeficiency virus 1 infected in human CEM cells assessed as inhibition of virus-induced giant cell formation after 4 days by microscopic analysis; type: functional, organism-based; conditions: CCRF-CEM
Procedure, shortened: (§3)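 CEM cells at about 3 × 10⁵ cells/cm³ were infected with 100 CCID50/mL of HIV-1(IIIB) or HIV-2(ROD), then seeded into wells holding test compound dilutions. After 4 days at 37 °C, virus-induced giant cell formation was scored microscopically.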

[7] = test system: Human alphaherpesvirus 3; test: Antiviral activity against thymidine kinase-positive Varicella Zoster virus Oka infected in human HEL cells assessed as inhibition of viral plaque formation at 250 uM; type: functional, cell-based; conditions: strain Oka vaccine
[8] = test system: Coxsackievirus B4; test: Antiviral activity against Coxsackievirus B4 infected in human HeLa cells assessed as inhibition of viral plaque formation at 250 uM; type: functional, organism-based; procedure, shortened: as §2
[9] = test system: HEL; test: Cytotoxicity against human HEL cells assessed as change in cell morphology up to 100 uM; type: cell-based; procedure, shortened: as §1
[10] = test system: Human alphaherpesvirus 1; test: Antiviral activity against Herpes simplex virus 1 KOS infected in human HEL cells assessed as inhibition of viral plaque formation at 250 uM; type: functional, organism-based; procedure, shortened: as §2
[11] = test system: HeLa; test: Cytotoxicity against human HeLa cells 3 days by coulter counting; type: functional; conditions: 72 h
Procedure, shortened: (§4)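 Cells were suspended at 300,000–500,000 cells/mL and added 1:1 to compound dilutions. Incubation was at 37 °C, 2 days for L1210 and 3 days for CEM, HeLa and HEL. Cells were counted with a Coulter counter. CC50 is the concentration inhibiting cell proliferation by 50%.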

[12] = test system: Punta Toro virus; test: Antiviral activity against Punta Toro virus infected in african green monkey Vero cells assessed as inhibition of viral plaque formation at 250 uM; type: functional, organism-based
[13] = test system: Vesicular stomatitis virus; test: Antiviral activity against Vesicular stomatitis virus infected in human HEL cells assessed as inhibition of viral plaque formation at 250 uM; type: functional, organism-based; procedure, shortened: as §2
[14] = test system: Respiratory syncytial virus; test: Antiviral activity against Respiratory syncytial virus infected in human HeLa cells assessed as inhibition of viral plaque formation at 250 uM; type: functional, organism-based; procedure, shortened: as §2
[15] = test system: Sindbis virus; test: Antiviral activity against Sindbis virus infected in african green monkey Vero cells assessed as inhibition of viral plaque formation at 250 uM; type: functional, organism-based; procedure, shortened: as §2
[16] = test system: Feline coronavirus; test: Antiviral activity against Feline coronavirus infected in CrFK cells assessed as inhibition of viral plaque formation at 250 uM; type: functional, organism-based; procedure, shortened: as §2
[17] = test system: Vaccinia virus; test: Antiviral activity against Vaccinia virus infected in human HEL cells assessed as inhibition of viral plaque formation at 250 uM; type: functional, organism-based; conditions: Orthopoxvirus vaccinia; procedure, shortened: as §2
[18] = test system: HeLa; test: Cytotoxicity against human HeLa cells assessed as change in cell morphology up to 100 uM; type: cell-based; procedure, shortened: as §1
[19] = test system: Felid alphaherpesvirus 1; test: Antiviral activity against Felid herpesvirus 1 infected in CrFK cells assessed as inhibition of viral plaque formation at 250 uM; type: functional, organism-based; procedure, shortened: as §2
[20] = test system: CCRF-CEM; test: Cytotoxicity against human CEM cells 3 days by coulter counting; type: functional; conditions: 72 h; procedure, shortened: as §4
[21] = test system: HEL; test: Cytotoxicity against human HEL cells 3 days by coulter counting; type: functional; conditions: 72 h; procedure, shortened: as §4
[22] = test system: Coxsackievirus B4; test: Antiviral activity against Coxsackievirus B4 infected in african green monkey Vero cells assessed as inhibition of viral plaque formation at 250 uM; type: functional, organism-based; procedure, shortened: as §2
[23] = test system: Human alphaherpesvirus 2; test: Antiviral activity against Herpes simplex virus 2 G infected in human HEL cells assessed as inhibition of viral plaque formation at 250 uM; type: functional, organism-based; conditions: strain G
[24] = test system: L1210; test: Cytotoxicity against mouse L1210 cells 2 days by coulter counting; type: functional; conditions: L1210, 48 h; procedure, shortened: as §4
[25] = test system: Mammalian orthoreovirus 1; test: Antiviral activity against Reovirus-1 infected in african green monkey Vero cells assessed as inhibition of viral plaque formation at 250 uM; type: functional, organism-based; procedure, shortened: as §2
[26] = test system: Human betaherpesvirus 5; test: Antiviral activity against Human cytomegalovirus AD169 infected in human HEL cells assessed as inhibition of viral plaque formation at 250 uM; type: functional, organism-based
[27] = test system: Human immunodeficiency virus 2; test: Antiviral activity against Human immunodeficiency virus 2 infected in human CEM cells assessed as inhibition of virus-induced giant cell formation after 4 days by microscopic analysis; type: functional, organism-based; conditions: CCRF-CEM; procedure, shortened: as §3
[28] = test system: Vero; test: Cytotoxicity against african green monkey Vero cells assessed as change in cell morphology up to 100 uM; type: cell-based; conditions: chlorocebus sabaeus; procedure, shortened: as §1
[29] = test system: Human alphaherpesvirus 1; test: Antiviral activity against thymidine kinase-deficient acv-resistant Herpes simplex virus 1 KOS infected in human HEL cells assessed as inhibition of viral plaque formation at 250 uM; type: functional, organism-based
[30] = test system: Human alphaherpesvirus 3; test: Antiviral activity against thymidine kinase-deficient Varicella Zoster virus 07/1 infected in human HEL cells assessed as inhibition of viral plaque formation at 250 uM; type: functional, organism-based

## CCOP(=O)(OCC)[C@@H]1C[C@@H](n2cc(-c3cccc(F)c3)nn2)ON1C (racemic)
[1]
  Activity: inactive
[2]
  Activity: Non-toxic
[3]
  Activity: inactive
[4]
  Activity: Non-toxic
[5]
  Activity: inactive
[6]
  Activity: inactive
[7]
  Activity: inactive
[8]
  Activity: inactive
[9]
  Activity: Non-toxic
[10]
  Activity: inactive
[11]
  CC50: ≥ 250 µM
[12]
  Activity: inactive
[13]
  Activity: inactive
[14]
  Activity: inactive
[15]
  Activity: inactive
[16]
  Activity: inactive
[17]
  Activity: inactive
[18]
  Activity: Non-toxic
[19]
  Activity: inactive
[20]
  CC50: > 250 µM
[21]
  CC50: 40 µM
[22]
  Activity: inactive
[23]
  Activity: inactive
[24]
  CC50: ≥ 250 µM
[25]
  Activity: inactive
[26]
  Activity: inactive
[27]
  Activity: inactive
[28]
  Activity: Non-toxic
[29]
  Activity: inactive
[30]
  Activity: inactive

## CCOP(=O)(OCC)[C@@H]1C[C@@H](n2cc(-c3ccc(F)cc3F)nn2)ON1C (racemic)
[1]
  Activity: inactive
[2]
  Activity: Non-toxic
[3]
  Activity: inactive
[4]
  Activity: Non-toxic
[5]
  Activity: inactive
[6]
  Activity: inactive
[7]
  Activity: inactive
[8]
  Activity: inactive
[9]
  Activity: Non-toxic
[10]
  Activity: inactive
[11]
  CC50: 162 µM
[12]
  Activity: inactive
[13]
  Activity: inactive
[14]
  Activity: inactive
[15]
  Activity: inactive
[16]
  Activity: inactive
[17]
  Activity: inactive
[18]
  Activity: Non-toxic
[19]
  Activity: inactive
[20]
  CC50: ≥ 250 µM
[21]
  CC50: 59 µM
[22]
  Activity: inactive
[23]
  Activity: inactive
[24]
  CC50: 131 µM
[25]
  Activity: inactive
[26]
  Activity: inactive
[27]
  Activity: inactive
[28]
  Activity: Non-toxic
[29]
  Activity: inactive
[30]
  Activity: inactive

## CCOP(=O)(OCC)[C@@H]1C[C@@H](n2cc(-c3ccccn3)nn2)ON1C (racemic)
[1]
  Activity: inactive
[2]
  Activity: Non-toxic
[3]
  Activity: inactive
[4]
  Activity: Non-toxic
[5]
  Activity: inactive
[6]
  Activity: inactive
[7]
  Activity: inactive
[8]
  Activity: inactive
[9]
  Activity: Non-toxic
[10]
  Activity: inactive
[11]
  CC50: > 250 µM
[12]
  Activity: inactive
[13]
  Activity: inactive
[14]
  Activity: inactive
[15]
  Activity: inactive
[16]
  Activity: inactive
[17]
  Activity: inactive
[18]
  Activity: Non-toxic
[19]
  Activity: inactive
[20]
  CC50: > 250 µM
[21]
  CC50: 62 µM
[22]
  Activity: inactive
[23]
  Activity: inactive
[24]
  CC50: ≥ 250 µM
[25]
  Activity: inactive
[26]
  Activity: inactive
[27]
  Activity: inactive
[28]
  Activity: Non-toxic
[29]
  Activity: inactive
[30]
  Activity: inactive

## CCOP(=O)(OCC)[C@@H]1C[C@@H](n2cc(-c3ccccc3F)nn2)ON1C (relative stereo)
[1]
  Activity: inactive
[2]
  Activity: Non-toxic
[3]
  Activity: inactive
[4]
  Activity: Non-toxic
[5]
  Activity: inactive
[6]
  Activity: inactive
[7]
  Activity: inactive
[8]
  Activity: inactive
[9]
  Activity: Non-toxic
[10]
  Activity: inactive
[11]
  CC50: 202 µM
[12]
  Activity: inactive
[13]
  Activity: inactive
[14]
  Activity: inactive
[15]
  Activity: inactive
[16]
  Activity: inactive
[17]
  Activity: inactive
[18]
  Activity: Non-toxic
[19]
  Activity: inactive
[20]
  CC50: > 250 µM
[21]
  CC50: 73 µM
[22]
  Activity: inactive
[23]
  Activity: inactive
[24]
  CC50: 120 µM
[25]
  Activity: inactive
[26]
  Activity: inactive
[27]
  Activity: inactive
[28]
  Activity: Non-toxic
[29]
  Activity: inactive
[30]
  Activity: inactive

## CCOP(=O)(OCC)[C@@H]1C[C@H](n2cc(-c3ccccc3)nn2)ON1C (relative stereo)
[1]
  Activity: inactive
[2]
  Activity: Non-toxic
[3]
  Activity: inactive
[4]
  Activity: Non-toxic
[5]
  Activity: inactive
[6]
  Activity: inactive
[7]
  Activity: inactive
[8]
  Activity: inactive
[9]
  Activity: Non-toxic
[10]
  Activity: inactive
[11]
  CC50: > 250 µM
[12]
  Activity: inactive
[13]
  Activity: inactive
[14]
  Activity: inactive
[15]
  Activity: inactive
[16]
  Activity: inactive
[17]
  Activity: inactive
[18]
  Activity: Non-toxic
[19]
  Activity: inactive
[20]
  CC50: > 250 µM
[21]
  CC50: 54 µM
[22]
  Activity: inactive
[23]
  Activity: inactive
[24]
  CC50: 172 µM
[25]
  Activity: inactive
[26]
  Activity: inactive
[27]
  Activity: inactive
[28]
  Activity: Non-toxic
[29]
  Activity: inactive
[30]
  Activity: inactive

## CCOP(=O)(OCC)[C@@H]1C[C@H](n2cc(-c3ccccc3F)nn2)ON1C (relative stereo)
[1]
  Activity: inactive
[2]
  Activity: Non-toxic
[3]
  Activity: inactive
[4]
  Activity: Non-toxic
[5]
  Activity: inactive
[6]
  Activity: inactive
[7]
  Activity: inactive
[8]
  Activity: inactive
[9]
  Activity: Non-toxic
[10]
  Activity: inactive
[11]
  CC50: 247 µM
[12]
  Activity: inactive
[13]
  Activity: inactive
[14]
  Activity: inactive
[15]
  Activity: inactive
[16]
  Activity: inactive
[17]
  Activity: inactive
[18]
  Activity: Non-toxic
[19]
  Activity: inactive
[20]
  CC50: > 250 µM
[21]
  CC50: 41 µM
[22]
  Activity: inactive
[23]
  Activity: inactive
[24]
  CC50: 122 µM
[25]
  Activity: inactive
[26]
  Activity: inactive
[27]
  Activity: inactive
[28]
  Activity: Non-toxic
[29]
  Activity: inactive
[30]
  Activity: inactive
